PMC3624906 (The Biochemical journal, 2012)
Values belong to the molecule of their own block, whether it stands above or below them.

Legend:
GST-MIM-S1 (murine) = GST-MIM-S1 (murine) (UniProt Q8R1S4); assay: pull-down
MIM-Myc [1] = target: T1, MIM-Myc (murine, UniProt Q8R1S4 1-759); assay: co-IP
T1 sequence (looked up): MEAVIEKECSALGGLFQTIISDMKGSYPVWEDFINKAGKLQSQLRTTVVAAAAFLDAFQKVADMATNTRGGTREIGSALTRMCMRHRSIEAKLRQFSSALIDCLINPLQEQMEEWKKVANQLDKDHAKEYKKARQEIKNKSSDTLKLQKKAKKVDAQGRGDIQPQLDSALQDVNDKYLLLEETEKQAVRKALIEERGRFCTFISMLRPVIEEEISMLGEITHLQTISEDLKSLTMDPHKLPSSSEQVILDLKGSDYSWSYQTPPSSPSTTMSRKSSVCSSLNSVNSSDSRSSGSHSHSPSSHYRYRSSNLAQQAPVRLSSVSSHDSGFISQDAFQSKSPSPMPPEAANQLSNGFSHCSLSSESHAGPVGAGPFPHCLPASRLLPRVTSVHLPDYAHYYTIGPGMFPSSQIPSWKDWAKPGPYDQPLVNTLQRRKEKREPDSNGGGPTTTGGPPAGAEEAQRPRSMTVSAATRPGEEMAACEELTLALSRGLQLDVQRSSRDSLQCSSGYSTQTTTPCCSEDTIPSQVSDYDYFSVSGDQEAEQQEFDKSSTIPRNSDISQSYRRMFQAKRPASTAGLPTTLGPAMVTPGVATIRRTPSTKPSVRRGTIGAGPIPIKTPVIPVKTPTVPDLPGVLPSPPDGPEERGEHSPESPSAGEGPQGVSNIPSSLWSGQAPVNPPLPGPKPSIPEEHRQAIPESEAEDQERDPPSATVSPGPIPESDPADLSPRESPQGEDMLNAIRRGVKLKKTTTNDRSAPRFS

MIM-Myc [2] = target: T1, MIM-Myc; assay: pull-down
MIM-GFP = target: T2, MIM-GFP (murine, UniProt Q8R1S4 1-759); assay: co-IP
T2 sequence (looked up): T1 sequence (looked up)

MIM-I-BAR-Myc = assay: Pull-down of cell lysates with GST-MIM-S1/-S2, unbound MIM by Western blot; assay type: binding, murine; details: GST-tagged recombinant peptide, Western blot anti-Myc, in words
Method in brief: (§1)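 GST-tagged test peptide made in DH5α (0.5 mM IPTG added at OD600 0.3–0.4, then 90 min). It was captured on glutathione Sepharose 4B (2 h, 4°C) and washed in PBS. 293T cells were transfected with the Myc-tagged MIM construct and lysed 48 h later. Lysates were precipitated with the bead-bound peptide at varying concentrations. Supernatant (unbound MIM) and washed pellets were analysed by SDS-PAGE/anti-Myc Western blot with chemiluminescence.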

MIM-Myc [3] = assay: as above; assay type: binding, murine; details: GST-tagged recombinant peptide, Western blot anti-Myc, in words
Method in brief: as §1

Molecule: AFQKVADMATNTRGGTREIGSALTRMCMRHRSI [MIM-S3]
IC50 (MIM-Myc [1]): 140 nM

B2: GST-MIM-S1: recombinant GST-tagged form of peptide MIM-S1 (protein)
chain: TIISDMKGSYPVWEDFINKAGKLQSQLRTTVVAAAAFLDAFQKVADMATNTRGGTREIGSALTRMCMRHRSI
modifications: left off: GST, end not stated, kept
pull-down of MIM-I-BAR-Myc from 293T lysates (MIM-I-BAR-Myc): able to precipitate effectively
pull-down of MIM-Myc from 293T lysates (MIM-Myc [3]): able to precipitate effectively

Further lines, results first:

Kd (GST-MIM-S1 (murine)): 65 nM
Molecule: MIM-I-BAR-Myc (domain or fragment)

Kd (MIM-Myc [2]): 110 nM
IC50 (MIM-GFP): 213 nM
B1: GST-MIM-S1 (domain or fragment, murine, UniProt Q8R1S4 18-89, looked up)
chain: B2 chain
